Data on four molecules can be found in ChEMBL document CHEMBL3745678, “Novel β-Carboline/Hydroxamic Acid Hybrids Targeting Both Histone Deacetylase and DNA Display High Anticancer Activity via Regulation of the p53 Signaling Pathway” (J Med Chem, 2015).

Data set [1] in a line: Antiproliferative activity against human SW620 cells assessed as cell viability after 48 hrs by MTT assay. The data set is classed as functional, cell-based. The note with it: SW-620, 48 h.
Data set [2] can be described thus: Antiproliferative activity against human HCT116 cells assessed as cell viability after 48 hrs by MTT assay. The class given is functional, cell-based, HCT-116. The following applies: for pIC50: Homo sapiens, HCT-116, 48 h.
Data set [3] concerns HCT-116. In words: Induction of DNA damage in human HCT116 cells assessed as histone H2AX phosphorylation at S139 at 20 uM after 12 hrs by western blot analysis. The class given is functional, cell-based. The gist of the method: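 HCT116 cells treated for 12 h, then lysed on ice in PBS with 1% Nonidet P-40, 0.5% sodium deoxycholate, 0.1% SDS and protease inhibitors. Up to 50 µg protein run on SDS-PAGE and blotted to PVDF. Probed overnight at 4 °C with anti-H2AX S139ph, with ECL detection. Band intensity scanned relative to β-actin, three separate experiments.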
On the technique in general: A western blot detects proteins with antibodies after separation by electrophoresis.

Data set [4] has as its system LoVo. In words: Antiproliferative activity against human LoVo cells assessed as cell viability after 48 hrs by MTT assay. The class given is functional, cell-based. On the technique in general: Tetrazolium assays rely on reduction of a dye to a coloured formazan, in cell work by metabolically active cells.
The next data set concerns the target Histone deacetylase. In words: Inhibition of HDAC in human HeLa cell nuclear extract using Boc-Lys (Ac)-AMC as substrate after 60 mins by fluorometric analysis. The data set is classed as cell-based.
Data set [5] concerns HCT-116. Description: Potency index, ratio of SAHA IC50 to compound IC50 for human HCT116 cells. The data set is classed as functional. The gist of the method:
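HCT116 cells seeded at 10^4 cells/ml and adhered overnight, then treated 48 h over a concentration series with 0.1% DMSO as control. MTT readout; IC50 derived from inhibition % = (1 − OD treated/OD control) × 100, three independent measurements. Index = SAHA IC50 ÷ compound IC50.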

Data set [6] has as its system HCT-116. In words: Induction of DNA damage in human HCT116 cells assessed as histone H2AX phosphorylation at S139 at 1 to 5 uM after 12 hrs by western blot analysis. The class given is functional, cell-based. The gist of the method: (§1)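 DNA-damage marker. HCT116 cells treated 12 h with compound or vehicle. Lysates immunoblotted with anti-H2AX S139ph, and β-actin served as the control. Relative levels were obtained by densitometric scanning; means ± SD of three separate experiments.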

The next data set concerns SW480. Description: Antiproliferative activity against human SW480 cells assessed as cell viability after 48 hrs by MTT assay. The note with it: SW480, 48 h. The data set is classed as functional, cell-based.
The target of data set [7] is Cellular tumor antigen p53 (Homo sapiens) (UniProt P04637). Description: Induction of p53 activation in human HCT116 cells assessed as upregulation of p21 expression at 1 to 5 uM after 12 hrs by western blot analysis. The class given is cell-based. The following applies: HCT-116. Summed up:
(§2)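 HCT116 cells exposed 12 h to compound or vehicle, then lysed on ice in PBS with 1% NP-40, 0.5% deoxycholate, 0.1% SDS and protease inhibitors. Up to 50 µg protein run on SDS-PAGE and immunoblotted for phospho-p53 (Ser15), p53 and p21. Bands quantified by densitometry against β-actin; mean ± SD of three experiments.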

In data set [8] the target is T1, Protein deacetylase HDAC6 (Homo sapiens, UniProt Q9UBN7).
T1 sequence (Q9UBN7 whole entry): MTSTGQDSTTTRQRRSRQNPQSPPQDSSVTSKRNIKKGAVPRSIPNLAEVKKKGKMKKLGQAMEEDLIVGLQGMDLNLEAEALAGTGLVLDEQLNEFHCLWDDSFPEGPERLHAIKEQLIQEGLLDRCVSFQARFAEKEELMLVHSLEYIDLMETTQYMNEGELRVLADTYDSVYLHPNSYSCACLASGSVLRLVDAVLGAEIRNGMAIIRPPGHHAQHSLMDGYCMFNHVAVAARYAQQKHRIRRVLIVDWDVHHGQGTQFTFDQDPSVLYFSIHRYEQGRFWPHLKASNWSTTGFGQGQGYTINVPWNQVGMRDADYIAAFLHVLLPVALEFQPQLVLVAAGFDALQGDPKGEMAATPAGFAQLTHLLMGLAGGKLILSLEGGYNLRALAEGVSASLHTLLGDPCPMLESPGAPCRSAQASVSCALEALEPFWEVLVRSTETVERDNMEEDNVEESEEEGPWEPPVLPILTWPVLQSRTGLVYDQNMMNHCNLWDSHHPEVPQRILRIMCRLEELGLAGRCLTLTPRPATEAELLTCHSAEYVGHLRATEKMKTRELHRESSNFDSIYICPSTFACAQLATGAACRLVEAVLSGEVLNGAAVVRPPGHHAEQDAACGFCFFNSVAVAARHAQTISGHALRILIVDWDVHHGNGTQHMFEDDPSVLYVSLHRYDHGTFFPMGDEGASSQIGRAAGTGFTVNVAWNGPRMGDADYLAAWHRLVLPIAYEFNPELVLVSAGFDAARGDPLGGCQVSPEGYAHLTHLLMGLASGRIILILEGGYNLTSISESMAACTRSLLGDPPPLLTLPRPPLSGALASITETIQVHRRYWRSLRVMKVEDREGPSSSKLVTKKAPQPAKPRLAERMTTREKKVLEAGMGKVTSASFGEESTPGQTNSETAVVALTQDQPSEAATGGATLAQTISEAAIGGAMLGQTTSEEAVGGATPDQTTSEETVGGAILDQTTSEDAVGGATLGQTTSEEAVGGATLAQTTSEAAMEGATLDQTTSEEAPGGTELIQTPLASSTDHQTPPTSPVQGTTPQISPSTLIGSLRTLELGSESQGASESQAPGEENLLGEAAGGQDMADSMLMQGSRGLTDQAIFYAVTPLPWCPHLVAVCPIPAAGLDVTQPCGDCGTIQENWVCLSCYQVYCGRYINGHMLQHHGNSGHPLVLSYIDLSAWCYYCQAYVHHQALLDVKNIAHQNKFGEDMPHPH
Description: Inhibition of recombinant human HDAC6 using Boc-Lys (Ac)-AMC as substrate after 60 mins by fluorometric analysis.

The test system of data set [9] is HCT-116. Description: Induction of DNA damage in human HCT116 cells assessed as histone H2AX phosphorylation at S139 after 12 hrs by western blot analysis. The class given is functional, cell-based. Summed up: as §1
The target in a further data set is Histone deacetylase 1 (Homo sapiens, UniProt Q13547). Description: Inhibition of recombinant human HDAC1 using Boc-Lys (Ac)-AMC as substrate after 60 mins by fluorometric analysis.
Histone deacetylase 1, sequence (Q13547 whole entry): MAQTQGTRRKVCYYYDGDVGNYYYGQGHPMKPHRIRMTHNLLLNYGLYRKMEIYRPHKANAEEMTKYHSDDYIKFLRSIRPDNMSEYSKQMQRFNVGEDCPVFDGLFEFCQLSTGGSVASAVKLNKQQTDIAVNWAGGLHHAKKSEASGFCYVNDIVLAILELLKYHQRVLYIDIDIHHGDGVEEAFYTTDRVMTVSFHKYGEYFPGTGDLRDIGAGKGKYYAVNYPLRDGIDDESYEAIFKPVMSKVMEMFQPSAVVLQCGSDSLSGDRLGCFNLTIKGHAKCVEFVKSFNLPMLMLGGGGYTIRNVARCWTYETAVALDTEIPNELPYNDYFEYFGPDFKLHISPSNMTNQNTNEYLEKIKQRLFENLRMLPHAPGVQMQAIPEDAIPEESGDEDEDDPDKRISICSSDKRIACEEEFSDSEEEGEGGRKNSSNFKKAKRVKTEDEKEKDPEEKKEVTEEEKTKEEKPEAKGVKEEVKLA
The target of a further data set is T2, Histone deacetylase 8 (Homo sapiens, UniProt Q9BY41).
T2 sequence (Q9BY41 whole entry): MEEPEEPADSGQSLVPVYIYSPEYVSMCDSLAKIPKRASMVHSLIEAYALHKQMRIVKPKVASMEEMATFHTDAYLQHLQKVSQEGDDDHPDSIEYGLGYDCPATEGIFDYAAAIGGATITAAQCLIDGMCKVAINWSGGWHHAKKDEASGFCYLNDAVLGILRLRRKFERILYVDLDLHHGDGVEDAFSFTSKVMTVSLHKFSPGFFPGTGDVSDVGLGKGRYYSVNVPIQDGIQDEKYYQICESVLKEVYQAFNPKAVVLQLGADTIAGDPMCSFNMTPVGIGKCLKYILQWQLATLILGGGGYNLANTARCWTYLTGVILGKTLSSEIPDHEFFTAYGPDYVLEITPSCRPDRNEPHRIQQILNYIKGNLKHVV
In words: Inhibition of recombinant human HDAC8 using Boc-Lys (Ac)-AMC as substrate after 60 mins by fluorometric analysis.

In data set [10] the target is Cellular tumor antigen p53 (Homo sapiens) (UniProt P04637). Description: Activation of p53 in human HCT116 cells assessed as p53 phosphorylation at ser15 residue at 0.1 to 5 uM after 12 hrs by western blot analysis. The class given is cell-based. The following applies: HCT-116. Summed up:
as §2

Data set [11] deals with HCT-116. In words: Induction of caspase-3 cleavage in human HCT116 cells at 1 to 5 uM after 48 hrs by western blot analysis. The class given is functional, cell-based. The gist of the method:
(§3)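 HCT116 cells treated 48 h with or without compound. Western blots probed for Bax, Bcl-2, cleaved caspase-3 and PARP. Band intensities relative to β-actin by densitometry; means ± SD from three separate experiments.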

Data set [12] has as its target Cellular tumor antigen p53 (Homo sapiens) (UniProt P04637). Description: Activation of p53 in human HCT116 cell at 0.1 to 5 uM after 12 hrs by western blot analysis. The data set is classed as cell-based. The note with it: HCT-116. Summed up: as §2
Data set [13] shares this target. Description: Induction of p53 activation in human HCT116 cells assessed as upregulation of p21 expression at 0.1 to 5 uM after 12 hrs by western blot analysis. The data set is classed as cell-based. The following applies: HCT-116. The gist of the method:
as §2

A short description of data set [14]: Antitumor activity against human HCT116 cells xenografted in BALB/c mouse assessed as tumor weight at 90 mg/kg, po measured twice per week over 22 days (reference value: 1.38 +/- 0.13 g). The class given is functional, HCT-116. Background: Xenograft models place foreign cells or tissue in a host animal.
Data set [15] concerns HCT-116. In words: Induction of apoptosis in human HCT116 cells at 5 uM after 48 hrs by annexin V-FITC/propidium iodide staining-based flow cytometric analysis. The data set is classed as functional. Summed up:
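HCT116 cells cultured overnight, then exposed in triplicate for 48 h to 0.1, 1.0 or 5.0 µM, SAHA 5.0 µM or vehicle. Stained with FITC-Annexin V/PI for 15 min at room temperature.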

The nature of data set [16]: Cytotoxicity against rat IEC-18 cells assessed as survival after 48 hrs by MTT assay. The data set is classed as cell-based. The gist of the method: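 HCT116 and rat IEC-18 cells incubated 48 h over a 0–5 µM range. Viability measured by MTT and expressed as % of control. GI50 taken from the inhibition curves; three independent experiments.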
The subject of data set [17] is HCT-116. In words: Induction of PARP cleavage in human HCT116 cells at 1 to 5 uM after 48 hrs by western blot analysis. The data set is classed as functional, cell-based. The gist of the method:
as §3

Data set [18] relates to HCT-116. Description: Antiproliferative activity against human HCT116 cells at 25 uM after 48 hrs by MTT assay. The data set is classed as functional, cell-based. Summed up:
(§4)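 Single-point screen at 25 µM in HCT116, SW620 and LOVO cells. Cells seeded at 10^4 cells/ml in DMEM + 10% FBS and left to adhere overnight at 37 °C, 5% CO2. MTT read 48 h after dosing with 0.1% DMSO as the negative control. Inhibition % = (1 − OD treated/OD control) × 100; mean ± SD of three measurements.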

The subject of another data set is SW-620. In words: Antiproliferative activity against human SW620 cells at 25 uM after 48 hrs by MTT assay. The class given is functional, cell-based. Summed up: as §4
In data set [19] the test system is LoVo. In words: Antiproliferative activity against human LoVo cells at 25 uM after 48 hrs by MTT assay. The class given is functional, cell-based. The gist of the method: as §4

pIC50: −log10 of the molar value. Activity calls are given as the source filed them. The calls are words filed in the database; no cut-off is given here. Where only a bound is given, the exact number is not on record here.

Cellular tumor antigen p53 (Homo sapiens), sequence (P04637 whole entry, looked up): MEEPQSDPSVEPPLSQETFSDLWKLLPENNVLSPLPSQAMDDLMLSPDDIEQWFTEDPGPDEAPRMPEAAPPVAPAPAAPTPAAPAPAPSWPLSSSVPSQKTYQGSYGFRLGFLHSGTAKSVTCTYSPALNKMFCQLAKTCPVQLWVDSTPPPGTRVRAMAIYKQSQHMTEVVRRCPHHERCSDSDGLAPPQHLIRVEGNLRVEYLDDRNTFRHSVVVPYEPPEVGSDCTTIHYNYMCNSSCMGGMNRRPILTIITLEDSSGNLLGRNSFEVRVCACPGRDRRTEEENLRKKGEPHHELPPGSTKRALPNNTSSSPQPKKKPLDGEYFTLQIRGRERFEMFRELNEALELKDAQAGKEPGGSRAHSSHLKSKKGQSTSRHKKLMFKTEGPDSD

Usually pIC50 stands for −log10 of the IC50, conventionally taken in molar units. By IC50 is commonly meant the midpoint of a concentration-inhibition curve. Higher therefore signals lower potency. For the molecule `COc1ccc2c(c1)[nH]c1c(C)nccc12` [HARMINE], the pIC50 is 4.37 in data set [1], 4.33 in [2] and 4.27 in the data set with LoVo [4]. For the same molecule, in the data set on HCT-116 [3], the result was Active. On Histone deacetylase, this molecule displayed an IC50 of over 10 µM.
Turning to `COc1ccc(-c2nc(NC(=O)NCCCC(=O)NO)cc3c4ccccc4n(C)c23)cc1`, the Ratio IC50 in the data set with HCT-116 [5] came out at 4. The result (in the data set with HCT-116 [6]; in data set [7]) was Active. Besides, the negative-log IC50 (pIC50) is 5.71 in data set [1]; 5.50 in the data set on SW480; 5.88 in data set [2]; 6.82 in data set [8]; 6.62 on Histone deacetylase 1; 6.24 on Histone deacetylase 8. Also, the pIC50 in the data set on LoVo [4] was 5.52. In addition, in the data set on HCT-116 [9], the Activity entry is “Dose-dependent effect”. Also, the IC50 against Histone deacetylase was determined as 0.51 µM.
In general, GI50 refers to the concentration giving 50% growth inhibition. As to `O=C(CCCCCCC(=O)Nc1ccccc1)NO` [VORINOSTAT], the outcome (in the data set with HCT-116 [6]; in the data set with HCT-116 [11]; in data set [13]; in the data set on HCT-116 [17]) was Active. The 50% growth inhibitory concentration (GI50) in data set [2] turned out to be 4.64 µM. Further, the result in data set [10] and in data set [12] was inactive. Further, the results for the Activity (in data set [14]; in the data set on HCT-116 [15]) were 0.62 g and 34.3%, respectively. Moreover, in data set [16], the GI50 at 48 h is 9.95 µM.
With `COc1ccc(-c2nc(C(=O)NCCCC(=O)NO)cc3c2[nH]c2ccccc23)cc1`, in the data set with HCT-116 [5], the “Ratio IC50” value is 2. The pIC50 was 5.35 in [1]; 5.33 in the data set on SW480; 5.57 in [2]; 7.21 in data set [8]; 6.89 on Histone deacetylase 1; 6.41 on Histone deacetylase 8. For the same molecule, in the data set with LoVo [4], the pIC50 was 5.42. The outcome with HCT-116 [18], in the data set with SW-620 and in the data set on LoVo [19] was Active. In addition, the IC50 on Histone deacetylase is 0.67 µM.
